Laboratory results as given in ChEMBL document CHEMBL1138305, “Novel substituted (Z)-2-(N-benzylindol-3-ylmethylene)quinuclidin-3-one and (Z)-(+/-)-2-(N-benzylindol-3-ylmethylene)quinuclidin-3-ol derivatives as potent thermal sensitizing agents” (2007).

Assays:
HT-29 [1] = test: Growth inhibition of HT29 cells assessed as relative survival at 150 uM after 2 hrs relative to control; assay type: functional, Homo sapiens
Method in brief: (§1)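 HT-29 colon carcinoma cells were exposed to drug for 2 h at 41°C, with DMSO as vehicle. Drug was then washed off and cells grown 14 days in fresh medium. Colonies of more than 50 cells were stained with crystal violet and counted. Survival was corrected for plating efficiency (vehicle, 2 h, 37°C) and for 2 h drug exposure at 37°C; vehicle at 41°C was set to 1.0. Student's t test.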

HT-29 [2] = test: Cell survival of human HT29 cells at 150 uM after 2 hrs; assay type: functional; settings: HT-29, 2 h, read-out: Survival
HT-29 [3] = test: Growth inhibition of HT29 cells assessed as relative survival at 50 uM after 2 hrs relative to control; assay type: functional, Homo sapiens; method in brief: as §1
HT-29 [4] = test: Growth inhibition of HT29 cells at 50 uM after 2 hrs; assay type: functional; settings: Homo sapiens, HT-29, 2 h; method in brief: as §1

Cc1ccc(Cn2cc(/C=C3/C(O)C4CCN3CC4)c3cc(Br)ccc32)cc1 (configuration not stated)
Survival (HT-29 [1]): 0.78 | viability at 150 µM (HT-29 [2]): > 70%

OC1/C(=C/c2cn(Cc3ccc(F)cc3)c3ccccc23)N2CCC1CC2 (configuration not stated)
Survival (HT-29 [3]): 0.7 | viability at 150 µM (HT-29 [2]): < 70%

OC1/C(=C/c2cn(Cc3ccc(Cl)cc3)c3ccc(Br)cc23)N2CCC1CC2 (configuration not stated)
Survival (HT-29 [1]): 0.9 | viability at 150 µM (HT-29 [2]): > 70%

OC1/C(=C/c2cn(Cc3ccccc3Br)c3ccc(Br)cc23)N2CCC1CC2 (configuration not stated)
Survival (HT-29 [1]): 0.58 | viability at 150 µM (HT-29 [2]): > 70%

O=C1/C(=C/c2cn(Cc3ccccc3)c3ccccc23)N2CCC1CC2
Survival (HT-29 [1]): 0.5

Cc1ccc2c(c1)c(/C=C1/C(=O)C3CCN1CC3)cn2Cc1ccccc1
Survival (HT-29 [1]): 0.98 | viability at 150 µM (HT-29 [2]): > 70%

Cc1ccc(Cn2cc(/C=C3/C(=O)C4CCN3CC4)c3cc(Br)ccc32)cc1
Survival (HT-29 [1]): 1 | viability at 150 µM (HT-29 [2]): > 70%

O=C1/C(=C/c2cn(Cc3ccc(Cl)cc3)c3ccccc23)N2CCC1CC2
Survival (HT-29 [1]): 0.56 | viability at 150 µM (HT-29 [2]): > 70%

O=C1/C(=C/c2cn(Cc3ccc(F)cc3)c3ccccc23)N2CCC1CC2
Survival (HT-29 [1]): 0.71 | viability at 150 µM (HT-29 [2]): > 70%

O=C1/C(=C/c2cn(Cc3ccccc3Br)c3ccc(Br)cc23)N2CCC1CC2
Survival (HT-29 [1]): 0.96 | viability at 150 µM (HT-29 [2]): > 70%

Cc1ccc(Cn2cc(/C=C3/C(O)C4CCN3CC4)c3ccccc32)cc1 (configuration not stated)
Survival (HT-29 [3]): 0.59 | viability at 150 µM (HT-29 [2]): < 70%

O=C1/C(=C/c2cn(Cc3ccc(F)cc3)c3ccc(Br)cc23)N2CCC1CC2
Survival (HT-29 [1]): 0.81 | viability at 150 µM (HT-29 [2]): > 70%

Cc1ccc(Cn2cc(/C=C3/C(=O)C4CCN3CC4)c3ccccc32)cc1
Survival (HT-29 [1]): 1 | viability at 150 µM (HT-29 [2]): > 70%

O=C1/C(=C/c2cn(Cc3ccccc3)c3ccc(Br)cc23)N2CCC1CC2
Survival (HT-29 [1]): 1 | viability at 150 µM (HT-29 [2]): > 70%

OC1/C(=C/c2cn(Cc3ccc(Cl)cc3)c3ccccc23)N2CCC1CC2 (configuration not stated)
Survival (HT-29 [3]): 0.07 | viability at 150 µM (HT-29 [2]): < 70%

OC1/C(=C/c2cn(Cc3ccc(F)cc3)c3ccc(Br)cc23)N2CCC1CC2 (configuration not stated)
Survival (HT-29 [1]): 0.52 | viability at 150 µM (HT-29 [2]): > 70%

COc1ccc(Cn2cc(/C=C3/C(O)C4CCN3CC4)c3cc(Br)ccc32)cc1 (configuration not stated)
Survival (HT-29 [1]): 0.61 | viability at 150 µM (HT-29 [2]): > 70%

COc1ccc2c(c1)c(/C=C1/C(O)C3CCN1CC3)cn2Cc1ccccc1 (configuration not stated)
Survival (HT-29 [3]): 0.76 | viability at 150 µM (HT-29 [2]): < 70%

Cc1ccc2c(c1)c(/C=C1/C(O)C3CCN1CC3)cn2Cc1ccccc1 (configuration not stated)
Survival (HT-29 [1]): 1 | viability at 150 µM (HT-29 [2]): > 70%

Cc1ccc(Cn2cc(/C=C3/C(O)C4CCN3CC4)c3cc(C)ccc32)cc1 (configuration not stated)
Survival (HT-29 [3]): 0.59 | viability at 150 µM (HT-29 [2]): < 70%

COc1ccc(Cn2cc(/C=C3/C(=O)C4CCN3CC4)c3cc(Br)ccc32)cc1
Survival (HT-29 [1]): 0.86 | viability at 150 µM (HT-29 [2]): > 70%

Cc1ccc(Cn2cc(/C=C3/C(=O)C4CCN3CC4)c3cc(C)ccc32)cc1
Survival (HT-29 [1]): 1 | viability at 150 µM (HT-29 [2]): > 70%

COc1ccc2c(c1)c(/C=C1/C(=O)C3CCN1CC3)cn2Cc1ccccc1
Survival (HT-29 [1]): 0.75 | viability at 150 µM (HT-29 [2]): > 70%

OC1/C(=C/c2cn(Cc3ccccc3)c3ccc(Br)cc23)N2CCC1CC2 (configuration not stated)
Survival (HT-29 [1]): 0.59 | viability at 150 µM (HT-29 [2]): > 70%

O=C1/C(=C/c2cn(Cc3ccc(Cl)cc3)c3ccc(Br)cc23)N2CCC1CC2
Survival (HT-29 [1]): 1 | viability at 150 µM (HT-29 [2]): > 70%

OC1/C(=C/c2cn(Cc3ccccc3)c3ccccc23)N2CCC1CC2 (racemic)
Survival (HT-29 [1]): 0.06 | Survival (HT-29 [3]): 1 | inhibition at 50 µM (HT-29 [4]): 93%
